31 compounds from ChEMBL document CHEMBL3813679, “DARC: Mapping Surface Topography by Ray-Casting for Effective Virtual Screening at Protein Interaction Sites” (J Med Chem, 2016) can be followed below.

Active and inactive are the calls of the source. The calls are words filed in the database; no cut-off is given here.

The target of assay [1] is T1, Induced myeloid leukemia cell differentiation protein Mcl-1 (Homo sapiens, UniProt Q07820). The assay is described as follows: biochemical.
Assay [2] has as its target T1, Induced myeloid leukemia cell differentiation protein Mcl-1. In words: Reversible binding affinity to PEST and transmembrane regions lacking N-terminal His6/MBP-tagged human MCl1 (172 to 327 residues) expressed in Escherichia coli Rosetta2(2DE3) pLysS cells at 50 uM measured for 300 secs by bio-layer interferometry. For orientation: In BLI a coated tip is dipped into the sample, and binding shifts an interference pattern.

The target is the same in assay [3]. In words: Binding affinity to PEST and transmembrane regions lacking N-terminal His6/MBP-tagged human MCl1 (172 to 327 residues) expressed in Escherichia coli Rosetta2(2DE3) pLysS cells assesed as inhibition of protein interaction with carboxyfluorescein-labeled 26-mer Noxa peptide at 15 nM to 250 uM by fluorescence polarization assay in presence of CHAPS. Summed up: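 Competition fluorescence polarization assay measuring displacement of a […] cognate (Noxa) peptide from Mcl-1. Polarization was read across a dose series of test compound. Buffer contained 0.1% CHAPS to rule out compound aggregation. Ki values were derived from the competition data.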
For orientation: Fluorescence polarisation rises when a labelled molecule tumbles more slowly, as on binding a larger partner.

T1 sequence (Q07820 whole entry, the tested form may be a part): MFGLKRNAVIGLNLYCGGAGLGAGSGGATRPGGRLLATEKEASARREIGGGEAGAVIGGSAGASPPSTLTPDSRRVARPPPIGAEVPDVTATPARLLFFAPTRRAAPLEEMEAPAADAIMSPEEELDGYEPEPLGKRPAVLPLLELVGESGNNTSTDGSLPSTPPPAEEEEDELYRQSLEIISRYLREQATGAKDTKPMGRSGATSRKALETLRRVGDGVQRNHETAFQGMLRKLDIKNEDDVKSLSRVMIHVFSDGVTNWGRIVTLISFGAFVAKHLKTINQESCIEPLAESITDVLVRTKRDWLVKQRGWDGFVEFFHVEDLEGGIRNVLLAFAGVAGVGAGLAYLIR

Consider `COc1ccc(C(=O)/C=C/c2ccc(O)cc2)cc1`, for which the Ki in assay [1] is greater than 50 µM. Still for that read-out and setting: the figure for `COc1ccc(C(=O)/C=C/c2cc(Cl)c(O)c(OC)c2)cc1` is 10 µM; for `COc1cc2oc(-c3ccccc3[N+](=O)[O-])cc(=O)c2c(OC)c1OC` it is greater than 50 µM; for `COc1ccc(C(=O)/C=C/c2cccc(F)c2O)cc1` it is 20 µM. On the same count and under the same terms, the figure for `COc1cc(C(=O)/C=C/c2ccc3c(c2)OCO3)c(O)c(OC)c1OC` is greater than 50 µM; for `COc1cc(C(=O)/C=C/c2ccc(O)cc2)c(O)c(OC)c1OC` it is 40 µM.

For `COc1cc(C(=O)/C=C/c2ccc([N+](=O)[O-])cc2)c(O)c(OC)c1OC`, in assay [1], the Ki was greater than 50 µM.

`COc1cc2oc(-c3ccc(N)cc3)cc(=O)c2c(OC)c1OC` showed a Ki in assay [1] greater than 50 µM. In assay [1], `COc1ccc(C(=O)/C=C/c2cc(F)c(O)c(Cl)c2)cc1` gave a Ki of 7 µM.

Turning to `COc1cc(O)c(C(=O)/C=C/c2ccc([N+](=O)[O-])cc2)c(OC)c1OC`, the Ki in assay [1] is greater than 50 µM. Still for that read-out and setting: the figure for `O=C(/C=C/c1ccc(O)cc1)c1ccc2c(c1)CCO2` is greater than 50 µM; for `COc1ccc(C(=O)/C=C/c2ccncc2)c(O)c1` it is greater than 50 µM. In turn, `C[C@@]12CC[C@@H]3[C@H](CCC4=CC(=O)CC[C@H]43)[C@H]1CC[C@H]2OC1(O)C(=O)c2ccccc2C1=O` registered a Ki in assay [1] of 12 µM. The result in assay [2] was Active. Further, in assay [3], the inhibition entry was “Active”. `COc1cc(C(=O)/C=C/c2ccc(C(F)(F)F)cc2)c(O)c(OC)c1OC` returned a Ki in assay [1] greater than 50 µM. The same measure, in the same setting: the figure for `COc1cc(/C=C/C(=O)c2ccc(OC)c(OC)c2OC)cc(Cl)c1O` is 2 µM; for `COc1ccc(C(=O)/C=C/c2cc(F)c(O)c(Cl)c2)c(OC)c1OC` it is 3 µM. Still for that read-out and setting: the figure for `COc1ccc(/C=C/C(=O)c2cc(OC)c(OC)c(OC)c2O)cc1` is greater than 50 µM; for `COc1cc(O)c(C(=O)/C=C/c2ccc(C(F)(F)F)cc2)c(OC)c1OC` it is greater than 50 µM.

`COc1cc(O)c(C(=O)/C=C/c2ccc(O)c(OC)c2)c(OC)c1` came in with a Ki in assay [1] of 21 µM. Further, the outcome in assay [2] was Active. Moreover, the “inhibition of Noxa peptide binding (active/inactive call)” value (shortened to “inhibition … (active/inactive call)”) in assay [3] is “Active”. For the compound `O=C(/C=C/c1cc(F)c(O)c(Cl)c1)c1ccncc1`, the Ki in assay [1] was greater than 50 µM.

In the case of `COc1cc2oc(-c3ccccc3N)cc(=O)c2c(OC)c1OC`, the Ki in assay [1] was greater than 50 µM. Still for that read-out and setting: the figure for `COc1ccc(/C=C/C(=O)c2ccc(O)cc2)cc1` is greater than 50 µM; for `O=C(/C=C/c1ccncc1)c1ccc(O)cc1` it is greater than 50 µM. Take `Cc1c(/C=N/N2C=Nc3c([nH]c4ccccc34)C2)c(=O)oc2c3c4c(cc12)CCCN4CCC3`: the outcome in assay [2] was Active. The “inhibition … (active/inactive call)” value in assay [3] is “Active”.

In the case of `COc1cc2oc(-c3ccc(C(F)(F)F)cc3)cc(=O)c2c(OC)c1OC`, the Ki in assay [1] is greater than 50 µM. The same measure, in the same setting: as for `COc1ccc(C(=O)/C=C/c2ccc(O)c(F)c2)c(OC)c1OC`, the figure is 28 µM. Still for that read-out and setting: as for `O=C(/C=C/c1ccc(O)c(F)c1)c1ccc2c(c1)CCO2`, the figure is greater than 50 µM; as for `COc1cc(O)c(C(=O)/C=C/c2ccccc2[N+](=O)[O-])c(OC)c1OC`, greater than 50 µM.

In assay [1], `c1cc2c(cc1[C@H]1OC[C@H]3[C@H]1CO[C@H]3c1ccc3c(c1)OCO3)OCO2` displayed a Ki of 7 µM. The result in assay [2] was Active. In assay [3], the “inhibition … (active/inactive call)” value is “Active”. For the compound `O=C(/C=C/c1cc(F)c(O)c(F)c1)c1ccc2c(c1)CCO2`, the Ki in assay [1] was greater than 50 µM.

In assay [1], `COc1ccc(/C=C/C(=O)c2ccc(O)cc2)c(O)c1` gave a Ki greater than 50 µM.

For orientation: Ki means the dissociation constant of the complex between target and ligand, obtained from inhibition or displacement. Lower therefore signals a stronger hold on the target.
